Consider 3 compounds from ChEMBL document CHEMBL1128448, “Synthesis and antifungal activity of new azole derivatives containing an N-acylmorpholine ring” (1995).

Converted amounts (≈) assume the structure as drawn.

Assay [1] has as its system Mus musculus. Briefly: In vivo evaluation of % survival rate after peroral administration on 9th day at dose 5 mg/kg. Format: functional. The note with it: route oral.
Assay [2] deals with Mus musculus. Description: In vivo evaluation of % survival rate after peroral administration on 7th day at dose 5 mg/kg. The class given is functional. The note with it: route oral.
Another assay has as its system Kluyveromyces marxianus. Description: In vitro evaluation of minimum inhibitory concentration against Candida pseudotropicalis 13. Format: functional. Summed up: (§1)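 Stocks are 800 μg/mL in 50% ethanol. Each plate gets 10 μL of inoculum at 10^5 cfu/mL. Incubation at 25 °C, 48 h for yeasts and 120 h for dermatophytes and molds. Organisms are ATCC strains or clinical isolates.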

For assay [3], the system named is Candida albicans. Description: In vivo evaluation of minimum inhibitory concentration against Candida albicans 406. Format: functional. Summed up: (§2)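 Broth macrodilution MIC following NCCLS M27-P, in RPMI-1640 buffered with 0.165 M MOPS. Fluconazole was dissolved in water and other drugs in DMSO. C. parapsilosis ATCC 22019 served as the reference strain in every run. MIC was the lowest concentration giving turbidity at or below the 80% inhibition standard.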

The test system of assay [4] is Candida albicans. Briefly: In vivo evaluation of minimum inhibitory concentration against Candida albicans 60. The class given is functional. Summed up: as §2
A further assay relates to Candida parapsilosis. Description: In vitro evaluation of minimum inhibitory concentration against Candida parapsilosis 61. The class given is functional. The method in brief:
as §1

For assay [5], the system named is Mus musculus. Briefly: In vivo evaluation of % survival rate after peroral administration on 3rd day at dose 5 mg/kg. Format: functional. Conditions: route oral.
For assay [6], the system named is Mus musculus. Briefly: In vivo evaluation of % survival rate after peroral administration on 5th day at dose 5 mg/kg. The class given is functional. The note with it: route oral.
Assay [7] deals with Mus sp. Briefly: In vivo evaluation of % survival rate after peroral administration on 9th day at dose 1 mg/kg. The class given is functional. Conditions: route oral, 1 mg/kg.
Assay [8] relates to Meyerozyma guilliermondii. Description: In vitro evaluation of minimum inhibitory concentration against Candida guilliermondii 26. Format: functional. Conditions: Meyerozyma guilliermondii; read-out: MIC. Summed up: as §1
In another assay the test system is Pichia kudriavzevii. Description: In vitro evaluation of minimum inhibitory concentration against Candida krusei 70. The class given is functional. The note with it: Pichia kudriavzevii; read-out: MIC. The method in brief: as §1
In another assay the test system is Rhodotorula mucilaginosa. Briefly: In vitro evaluation of minimum inhibitory concentration against Rhodotorula rubra 16. Conditions: Rhodotorula mucilaginosa; read-out: MIC. The class given is functional. The method in brief:
as §1

The subject of a further assay is Trichophyton rubrum. Briefly: In vitro evaluation of minimum inhibitory concentration against Trichophyton rubrum 90. Format: functional. Conditions: Trichophyton rubrum; read-out: MIC. The method in brief:
as §1

For another assay, the system named is Trichophyton benhamiae. Description: In vitro evaluation of minimum inhibitory concentration against Trichophyton mentagrophytes 23. The note with it: Trichophyton benhamiae; read-out: MIC. The class given is functional, Arthroderma benhamiae. The method in brief: as §1
The test system of a further assay is Aspergillus flavus. Description: In vitro evaluation of minimum inhibitory concentration against Aspergillus flavus 19. The class given is functional. Conditions: Aspergillus flavus; read-out: MIC. The method in brief:
as §1

Assay [9] concerns Mus sp. Briefly: In vivo evaluation of % survival rate after peroral administration on 3rd day at dose 1 mg/kg. Conditions: route oral, 1 mg/kg. The class given is functional.
The next assay deals with Aspergillus niger. Briefly: In vitro evaluation of minimum inhibitory concentration against Aspergillus niger 18. Format: functional. The note with it: Aspergillus niger; read-out: MIC. Summed up: as §1
For assay [10], the system named is Rattus norvegicus. Briefly: In vivo evaluation of antifungal activity against vaginal candidosis in rat at dose 0.25 mg/kg on 15th day. The class given is functional. Summed up:
(§3)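 Groups of 10 female Wistar rats given estradiol 25 mg/kg sc on day -5, infected intravaginally with C. albicans by sterile swab on day 0; infection confirmed on day 3 by swab culture (TSB, then Sabouraud agar). Oral dosing once daily on days 3, 4, 5; vehicle controls. Vaginal swabs cultured on days 10 and 15; read-out % cured (culture-negative).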

Assay [11] deals with Rattus norvegicus. Description: In vivo evaluation of antifungal activity against vaginal candidosis in rat at dose 0.5 mg/kg on 10th day. The class given is functional. The method in brief:
(§4)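 Female Wistar rats, 10 per group, received estradiol 25 mg/kg sc on day -5. On day 0 they were infected intravaginally with C. albicans by sterile swab. Infection was confirmed on day 3 by culturing the swab in TSB and then on Sabouraud agar. Oral dosing was once daily on days 3, 4 and 5; controls got vehicle only. Vaginal swabs taken on days 10 and 15 were cultured and read the next day.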

Assay [12] concerns Rattus norvegicus. Description: In vivo evaluation of antifungal activity against vaginal candidosis in rat at dose 0.5 mg/kg on 15th day. Format: functional. The method in brief: as §4
In the next assay the test system is Nannizzia gypsea. Description: In vitro evaluation of minimum inhibitory concentration against Microsporum gypseum 22. The class given is functional. Conditions: Nannizzia gypsea; read-out: MIC. The method in brief: as §1
The subject of assay [13] is Mus sp. Briefly: In vivo evaluation of % survival rate after peroral administration on 5th day at dose 1 mg/kg. Format: functional. Conditions: route oral, 1 mg/kg.
A further assay concerns Candida tropicalis. Briefly: In vitro evaluation of minimum inhibitory concentration against Candida tropicalis 2.11. Format: functional. The note with it: Candida tropicalis; read-out: MIC. The method in brief: as §1
For assay [14], the system named is Candida albicans. Briefly: In vitro evaluation of minimum inhibitory concentration against Candida albicans 76. Format: functional. The method in brief: as §1
Assay [15] relates to Mus sp. Description: In vivo evaluation of % survival rate after peroral administration on 7th day at dose 1 mg/kg. The note with it: route oral, 1 mg/kg. The class given is functional.
Assay [16] relates to Rattus norvegicus. Description: In vivo evaluation of antifungal activity against vaginal candidosis in rat at dose 0.25 mg/kg on 10th day. The class given is functional. Summed up: as §3
The subject of another assay is Aspergillus fumigatus. Description: In vitro evaluation of minimum inhibitory concentration against Aspergillus fumigatus 33. The note with it: Aspergillus fumigatus; read-out: MIC. Format: functional. Summed up:
as §1

The test system of the next assay is Nakaseomyces glabratus. Description: In vitro evaluation of minimum inhibitory concentration against Torulopsis glabrata 78. The class given is functional. The note with it: Nakaseomyces glabratus; read-out: MIC. The method in brief:
as §1

The next assay has as its system Microsporum canis. Briefly: In vitro evaluation of minimum inhibitory concentration against Microsporum canis 47. Format: functional. The note with it: Microsporum canis; read-out: MIC. The method in brief:
as §1

The subject of assay [17] is Candida albicans. Briefly: In vivo evaluation of minimum inhibitory concentration against Candida albicans 76. The class given is functional. Summed up: as §2
Assay [18] relates to Mus sp. Briefly: In vivo evaluation of % survival rate after peroral administration on 9th day at dose 2.5 mg/kg. The class given is functional. The note with it: Mus sp., po.
For assay [19], the system named is Mus sp. Description: In vivo evaluation of % survival rate after peroral administration on 3rd day at dose 2.5 mg/kg. The class given is functional. The note with it: Mus sp., po.
Assay [20] concerns Mus sp. Briefly: In vivo evaluation of % survival rate after peroral administration on 7th day at dose 2.5 mg/kg. The note with it: Mus sp., po. Format: functional.
The subject of assay [21] is Mus sp. Briefly: In vivo evaluation of % survival rate after peroral administration on 5th day at dose 2.5 mg/kg. The class given is functional. Conditions: Mus sp., po.
Where [22] appears, read: Lodderomyces parapsilosis, read-out: MIC.

One may read the MIC as the lowest concentration that inhibits growth of the organism. On to `C[C@H]1N(C(=O)c2ccc(C(F)(F)F)cc2)C[C@H](O)O[C@@]1(Cn1cncn1)c1ccc(F)cc1F` (stereo in doubt; (+)-39a), for which the survival at 5 mg/kg was found to be 0% in the assay on Mus musculus [1], 0% with Mus musculus [2], 40% with Mus musculus [5] and 0% in the assay on Mus musculus [6]. In addition, the MIC in the assay on Kluyveromyces marxianus, in the assay with Candida albicans [3], in the assay with Candida albicans [4] and against Candida parapsilosis was above 80 µg/mL each time.
On to `C[C@H]1N(C(=O)c2ccc(C(F)(F)F)cc2)CC(=O)O[C@@]1(Cn1cncn1)c1ccc(Cl)cc1Cl` (stereo in doubt; (-)-32a), for which the Survival with Mus sp. [7] is reported as 10%; in the assay with Mus sp. [9] it was 100%; with Mus sp. [13], 100%; with Mus sp. [15] it was 70%. Moreover, the MIC in assay [8] was 80 µg/mL (≈ 156 µM); in the assay on Kluyveromyces marxianus, 10 µg/mL (≈ 19.5 µM); in the assay with Pichia kudriavzevii it was above 80 µg/mL; with Rhodotorula mucilaginosa, above 80 µg/mL; with Trichophyton rubrum it was above 80 µg/mL; with Trichophyton benhamiae it was above 80 µg/mL. The MIC with Aspergillus flavus is above 80 µg/mL; against Candida albicans [3] it was 5 µg/mL (≈ 9.74 µM); in the assay with Aspergillus niger, above 80 µg/mL; with Nannizzia gypsea it was above 80 µg/mL; against Candida albicans [4] it was 10 µg/mL (≈ 19.5 µM); in the assay on Candida tropicalis, 40 µg/mL (≈ 77.9 µM). The MIC in the assay on Candida parapsilosis (setting [22]) was 40 µg/mL (≈ 77.9 µM); against Candida albicans [14] it was 20 µg/mL (≈ 39 µM); with Aspergillus fumigatus, above 80 µg/mL; with Nakaseomyces glabratus, above 80 µg/mL; with Microsporum canis, above 80 µg/mL. Moreover, the Cure rate was 70% in the assay with Rattus norvegicus [10], 80% with Rattus norvegicus [11], 100% in the assay on Rattus norvegicus [12] and 70% in the assay on Rattus norvegicus [16].
Take `C[C@H]1N(C(=O)c2ccc(OC(F)(F)F)cc2)CC(=O)O[C@@]1(Cn1cncn1)c1ccc(F)cc1F` (racemic): the MIC with Candida albicans [17] was 80 µg/mL (≈ 161 µM); in [8], above 80 µg/mL; in the assay with Kluyveromyces marxianus (Kluyveromyces marxianus, read-out: MIC), 40 µg/mL (≈ 80.6 µM); in the assay on Pichia kudriavzevii it was above 80 µg/mL; with Rhodotorula mucilaginosa, above 40 µg/mL; in the assay on Trichophyton rubrum, above 80 µg/mL. Besides, the minimal inhibitory concentration (MIC) with Trichophyton benhamiae, with Aspergillus flavus, in the assay on Aspergillus niger, with Nannizzia gypsea, with Candida parapsilosis (setting [22]) and in the assay on Aspergillus fumigatus was above 80 µg/mL in each case. The MIC with Nakaseomyces glabratus and with Microsporum canis was above 80 µg/mL in each case. Also, the survival at 2.5 mg/kg was 90% in the assay on Mus sp. [18], 100% in the assay on Mus sp. [19], 100% with Mus sp. [20] and 100% in the assay on Mus sp. [21].
